Screening results from PubChem.
CHT PAM: CHT positive allosteric modulators, primary screen, cell-based, membrane potential dye, choline EC20; High affinity choline transporter 1 (Homo sapiens), Q9GZV3; CHT-expressing cells; stronger effect = higher value; LV-AA mutant CHT in HEK293 cells; B-score at 10 µM; 310,000 tested, 0.49% active;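 active means initial fluorescence not abnormally high and integrated response B-score, plate-corrected, over 3 SD above library mean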
Target sequence (Q9GZV3 whole entry, looked up): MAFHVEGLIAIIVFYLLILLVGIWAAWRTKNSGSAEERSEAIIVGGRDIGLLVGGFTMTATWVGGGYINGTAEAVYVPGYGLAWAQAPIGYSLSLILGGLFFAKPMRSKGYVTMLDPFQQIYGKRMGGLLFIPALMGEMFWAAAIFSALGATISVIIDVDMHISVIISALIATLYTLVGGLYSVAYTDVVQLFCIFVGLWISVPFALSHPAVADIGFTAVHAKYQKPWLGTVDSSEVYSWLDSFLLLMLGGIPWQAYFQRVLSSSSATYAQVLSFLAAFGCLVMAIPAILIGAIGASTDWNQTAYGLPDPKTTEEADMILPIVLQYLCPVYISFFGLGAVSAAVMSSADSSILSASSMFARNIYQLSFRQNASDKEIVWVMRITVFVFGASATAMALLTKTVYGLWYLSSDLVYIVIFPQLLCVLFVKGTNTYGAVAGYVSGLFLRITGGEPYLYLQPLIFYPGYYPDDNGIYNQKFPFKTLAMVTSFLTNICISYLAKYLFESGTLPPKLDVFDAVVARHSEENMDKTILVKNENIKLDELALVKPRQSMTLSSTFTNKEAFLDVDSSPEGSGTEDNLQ
CHT inh: inhibitors of human choline transporter CHT | High affinity choline transporter 1 (Homo sapiens), Q9GZV3 | CHT-expressing cells, membrane potential dye, choline response; stronger effect = lower value | B-score at 10 µM | 310,000 tested, 0.86% active | AID 488975, 2010;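 active means B-score over 3 SD under the library average, and starting fluorescence ratio not unusually high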;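 further: choline stimulus applied at its EC90 after an EC20 pre-addition; B-score computed on integrated fluorescence ratio after choline addition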
KCC2 mod: KCC2 cotransporter modulators, thallium flux, primary screen, cell-based, HEK293 KCC2, FluoZin-2 fluorescence, MLSMR | 190,000 tested, 2.2% active | KCC2 cells, thallium flux FluoZin-2 fluorescence | B-score of Tl+ flux slope (higher = more flux/activation; lower = inhibition) at 10 µM;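 active means thallium flux slope and its plate-corrected score both differing from the plate sample mean at a set confidence after two filtering rounds, in either direction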;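 further: slope of fluorescence scaled to starting intensity during 10 to 20 s after thallium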
Rad51 HR inh: human RAD51 strand exchange inhibitors, primary screen, biochemical, fluorescence | DNA repair protein RAD51 homolog 1 (Homo sapiens), Q06609 | hRad51 DNA strand exchange, fluorescence dequenching | inhibition, % at 10 µM | 200,000 tested, 0.085% active | AID 1385, 2008;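 active means inhibition above 40% at the single screening dose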;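 further: 0% = DMSO control wells and 100% = blanks with heterologous ssDNA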
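Test system – preformed human Rad51 ssDNA filaments · Reagent – Donor/quencher-labelled 47-bp dsDNA substrate · Incubation – 37 °C 15-min filament assembly, 30-min compound preincubation, 15-min exchange · Signal – FRET fluorescence dequenching, excitation 485 nm, emission 520 nm · Read-out – percent inhibition from fluorescence, normalised to plate control and blank means · Benchmarks – plate control and blank wells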
KCC2 secondary: KCC2 modulators in sodium-free buffer, confirmation, cell-based, HEK293 KCC2, thallium flux, secondary assay | shares compounds with KCC2 mod | FluoZin2 fluorescence; stronger effect = higher value | normalised thallium flux (F/F0 slope) at 10 µM | 3,700 tested, 15% active | AID 1713, 2009;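 active means thallium flux slope above the same plate's solvent-only control mean plus 3 SD; inconclusive means the two replicate wells disagree; inactive means no significant difference from solvent-only control wells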
KCC2 bumet counter: thallium flux persisting under bumetanide in KCC2 cells, confirmation, counter-screen for KCC2 modulator project, cell-based, HEK293 KCC2, FluoZin2, secondary assay 3; shares compounds with KCC2 mod; HEK293-KCC2 + bumetanide/ouabain; stronger effect = higher value; normalized thallium flux at 10 µM; 3,700 tested, 49% active; AID 1714, 2009;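 active means thallium entry rate above the same plate's blocked-transporter control wells by more than 3 SD; inconclusive means the two repeat wells disagree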;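 further: raw slope of fluorescence over initial fluorescence between 10 and 20 s after thallium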
KCC2 sec2: KCC2 modulators without ouabain present, confirmation, cell-based, HEK293 KCC2, thallium flux, FluoZin2, secondary assay 2. shares compounds with KCC2 mod. thallium flux FluoZin2 fluorescence; actives lie on both sides; F/F0 rise rate, 10–20 s post-thallium. normalized thallium flux at 10 µM. 3,700 tested, 23% active. AID 1715, 2009;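 active means thallium flux slope more than 3 SD above or below the plate's solvent-only control mean, mostly below; inconclusive means the two repeat wells disagreed; inactive means no significant shift from solvent-only controls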;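 further: raw slope with 0.1% DMSO as baseline and bumetanide as block control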
HEK counter1: thallium flux modulation in parental HEK cells, confirmation, counter-screen for KCC2 modulator project, cell-based, counterscreen 1. shares compounds with KCC2 mod. HEK293 parental cells, thallium flux FluoZin2, ouabain; baseline-ratio fluorescence slope, 10–20 s after thallium. thallium flux rate (normalised fluorescence) at 10 µM. 3,700 tested, 46% active. AID 1716, 2009;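 active means thallium flux rate significantly above the same plate's solvent-only control wells, beyond their mean plus 3 SD; inconclusive means the two replicate wells gave conflicting results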
KCC2 ouabain: KCC2 inhibitors and activators, ouabain retest, confirmation, HEK-KCC2 cells. shares compounds with KCC2 mod. HEK293-KCC2, thallium flux FluoZin2 fluorescence; bidirectional: low = inhibitor, high = activator. raw Tl+ flux slope (below DMSO = inhibition, above = activation) at 10 µM. 3,700 tested, 48% active. AID 1717, 2009;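 active means thallium flux slope beyond 3 SD from same-plate DMSO control mean in most replicates, usually higher, sometimes lower; inconclusive means repeat tests gave conflicting results; inactive means no significant difference from controls in most replicates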;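 further: slope of initial-normalized fluorescence between seconds 10 and 20 after thallium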
HEK293 Tl flux2: native HEK Tl+ uptake effects, second counter-screen – HEK cells, counterscreen 2, counter-screen for KCC2 modulator project, confirmation; shares compounds with KCC2 mod; HEK293 parental, thallium flux FluoZin-2 fluorescence slope; 3,700 tested, 33% active; thallium flux slope at 10 µM;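 active means thallium flux slope above the same plate's solvent-control mean plus 3 SD in both duplicate wells; inconclusive means duplicate wells that disagreed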;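 further: run without ouabain in cells lacking the KCC2 cotransporter; slope of fluorescence scaled to its starting value between 10 and 20 s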
The depositor's hits bear a star; i = inactive; u = inconclusive; x = no result given. Most compounds without a hit are left out; they make up all but 2.6% or so of the library.

SMILES	CHT PAM	CHT inh	KCC2 mod	Rad51 HR inh	KCC2 secondary	KCC2 bumet counter	KCC2 sec2	HEK counter1	KCC2 ouabain	HEK293 Tl flux2
Cc1cccc(Nc2n[nH]c(=S)s2)c1C	i	i	-5.3*	8	0.0057	0.0068	0.017*	0.0072	0.0074*	u
COc1ccc(NS(=O)(=O)c2ccc3nc(COc4ccc(C#N)cc4)[nH]c3c2)cc1	i	i	1.6	-11	x	x	x	x	x	x
CC1Cc2ccccc2N1C(=O)CN1CCC(C(N)=O)CC1 (stereo not drawn)	i	i	1.3	x	x	x	x	x	x	x
COc1ccc(-c2oc3ccccc3c(=O)c2OC(C)=O)cc1	i	i	55*	-2	0.022*	0.09*	0.041	u	0.071*	u
O=C(O)c1cccnc1SCC(=O)N1CCCc2ccccc21	i	i	0.07	-43	x	x	x	x	x	x
Cc1nn2c([nH]c(=O)c3ccccc32)c1C=O	i	i	3.4*	x	0.01	0.01*	0.032	u	u	0.0091
C=CCn1c(SCC(C)=O)nc2scc(-c3ccc(C)o3)c2c1=O	i	i	x	x	x	x	x	x	x	x
O=C1C2CC=C(Cl)CC2C(=O)N1CCCCCCN1C(=O)C2CC=C(Cl)CC2C1=O (stereo not drawn)	i	i	x	-11	x	x	x	x	x	x
CC1C/C(=N\NC(=O)c2ccc([N+](=O)[O-])cc2)CC(C)(C)C1 (stereo not drawn)	i	i	5.4*	7	0.01	0.016*	0.029	0.009*	0.027*	u
COc1nc(NCCc2ccc(OC)c(OC)c2)nc(Nc2ccccc2)n1	i	i	x	x	x	x	x	x	x	x
CCCCc1n[nH]c(=S)n1Cc1ccccc1	i	i	-0.044	x	x	x	x	x	x	x
Cc1cc(SCC(=O)NC(=O)NCc2ccco2)nc2c(C)cccc12	i	i	4.4*	-5	0.0076	0.0063*	0.034	0.019*	u	0.016*
Oc1ccc(-c2csc(NCc3ccco3)n2)cc1	i	i	x	-3	0.0086	0.0046	0.032	0.0056*	0.016*	0.0087
O=C(CCc1ccccc1)NNC(=S)NC(=O)c1ccccc1	i	i	10*	2	0.025*	0.061*	0.037	0.03*	0.051*	0.015*
Cc1ccc(OCC(=O)Oc2ccc(C)c(C)c2)cc1	i	i	x	x	x	x	x	x	x	x
CC(C)(C)C(=O)NNC(=O)COc1ccc2ccccc2c1Br	i	i	7.8*	-15	0.0071	0.02*	0.029	0.011*	0.027*	u
O=C(CSc1nnnn1-c1ccccc1F)Nc1nc2ccccc2s1	i	i	-1.3	-3	x	x	x	x	x	x
CCCC(=O)Nc1nc(-c2ccc3c(c2)CCN3S(C)(=O)=O)cs1	i	i	6.2*	2	0.011	0.0071	0.029	u	0.021	0.01
CCc1nnc(NS(=O)(=O)c2ccc(NC(=O)OC)cc2)s1	i	i	0.43	3	x	x	x	x	x	x
COC(=O)c1ccc2c(=O)n(-c3ccccc3F)c(=S)[nH]c2c1	i	i	5.6*	0	0.016	0.018*	0.032	0.012*	0.022*	0.013*
C=CCn1cccc(C(=O)Nc2ccc(C)c(C)c2)c1=O	i	i	x	x	x	x	x	x	x	x
O=C(NC1CCCCC1)c1ccc2[nH]c(=O)c(=O)[nH]c2c1	i	i	x	x	x	x	x	x	x	x
O=C(CCSCCc1ccccn1)Nc1ccccn1	i	i	1.2	-1	x	x	x	x	x	x
CCC(C)Nc1c([N+](=O)[O-])cc(C)cc1[N+](=O)[O-] (stereo not drawn)	i	i	x	x	x	x	x	x	x	x
COc1ccc(OCCN2C(=O)NC(C)(c3ccc(C)cc3)C2=O)cc1 (stereo not drawn)	i	i	4*	0	0.0081	0.0054	0.034	0.0042	0.019	0.011
SMILES	CHT PAM	CHT inh	KCC2 mod	Rad51 HR inh	KCC2 secondary	KCC2 bumet counter	KCC2 sec2	HEK counter1	KCC2 ouabain	HEK293 Tl flux2
Cc1ccc(/C=C2/SC(=O)NC2=S)o1	x	x	94*	-47	u	0.07*	0.098*	0.1*	0.094*	0.099*
COc1ccc(C2CC(c3ccc(OC)cc3)n3nc(NC(=O)c4ccco4)nc3N2)cc1 (stereo not drawn)	i	i	-0.85	2	x	x	x	x	x	x
CC(C)CCn1c(COc2ccccc2)n[nH]c1=S	i	i	6.2*	-46	0.0096	0.03*	0.029	0.014*	0.026	0.011*
CCN(CC)C(=O)CSc1nnc(-c2ccccn2)n1-c1ccccc1OC	i	i	0.036	-6	x	x	x	x	x	x
CN(C)CCCN(CCCN(C)C)C(=S)Nc1ccc(S(=O)(=O)N2CCOCC2)cc1	i	i	-1.5	x	x	x	x	x	x	x
O=C(CN1CCC(C(=O)O)CC1)Nc1ccccc1Oc1ccccc1	i	i	-0.15	-32	x	x	x	x	x	x
Cc1[nH]n(-c2ccccc2)c(=O)c1/C=N/O	i	i	x	-3	x	x	x	x	x	x
O=C(c1ccc2c(=O)n(C3CCCC3)c(=S)[nH]c2c1)N1CCN(C2CCCCC2)CC1	i	i	8.3*	x	0.0063	0.0098*	0.029	0.015*	0.021	0.013*
CC1Cc2ccccc2N1CC(=O)Nc1ccc(Cl)c(S(=O)(=O)N(C)C)c1 (stereo not drawn)	i	i	-0.11	1	x	x	x	x	x	x
